The text below walks through data of BindingDB's records for doi:10.1021/jm3006355 (Bar-Ilan University, 2012).

The target in the assay is P2Y purinoceptor 1 (Meleagris gallopavo, UniProt P49652). Nature of the assay: Agonist activity at turkey P2Y1R expressed in 1321N1 cells assessed as increase in intracellular calcium concentration by spectrofluorimetry. In short, it runs like this: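 Cell suspensions were treated with nucleotide at various concentrations at 37 °C in 10 mM Hepes-buffered saline pH 7.4 with 1 mM CaCl2 and 1 mM MgCl2. Maximal [Ca2+]i rise was read by dual-excitation spectrofluorometry and fitted to give EC50. Three experiments on separate days.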
P2Y purinoceptor 1, sequence (P49652 whole entry): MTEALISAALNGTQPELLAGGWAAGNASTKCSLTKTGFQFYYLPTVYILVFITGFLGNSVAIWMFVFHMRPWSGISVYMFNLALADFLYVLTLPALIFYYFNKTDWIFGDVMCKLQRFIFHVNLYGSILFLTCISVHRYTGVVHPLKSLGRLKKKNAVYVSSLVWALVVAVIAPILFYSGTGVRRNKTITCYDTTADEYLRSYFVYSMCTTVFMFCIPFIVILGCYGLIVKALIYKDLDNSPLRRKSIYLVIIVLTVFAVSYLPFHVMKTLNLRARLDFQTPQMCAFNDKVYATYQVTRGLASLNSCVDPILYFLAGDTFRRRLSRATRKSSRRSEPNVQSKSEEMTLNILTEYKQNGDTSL
(Calcium flux is commonly read through the fluorescence of an indicator in the cells.)

The term EC50 denotes the concentration at which the effect is half-maximal. `B[P@@](=O)(OC[C@H]1O[C@@H](n2cnc3c(N)nc(SC)nc32)[C@H](O)[C@@H]1O)OP(=O)(O)O`: the concentration giving a half-maximal response (EC50) was 34 nM.
